Assay outcomes (PubChem)
Phagocytosis inh: blocks phagocytosis by macrophages; J774A.1 macrophage IgG-bead phagocytosis, imaging; inhibition, % at 5 µM; 110,000 tested, 0.07% active;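 active means inhibition above the mean of the plate negative controls plus 5 SD, cut at about 13% in these data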;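 further: phagocytic index as fraction of beads internalized from green versus red external bead signal; plate controls were DMSO negative control for no effect and cytochalasin-D positive control for full effect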
RAM inhibit: blocks the yeast RAM network | S. cerevisiae dse1pr::URA3 reporter, 5-FOA growth OD615, 2 d; analog-sensitive cbk1-as2 kinase mutant strain | inhibition, % at 50 µM | 190,000 tested, 1.8% active;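 active means inhibition above a set limit, 3 SD over mean compound inhibition, cut at about 8.4% in these data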;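 further: 0% = DMSO-only wells with no growth and 100% = 10 µM 1-NA-PP1 full growth; inhibition rescues growth on 5-FOA so higher OD means more RAM inhibition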
Yeast life ext: yeast lifespan extension; AID 775; S. cerevisiae growth with nicotinamide, OD615; deaD strain in restrictive glucose medium; 130,000 tested, 0.68% active; inhibition of the nicotinamide effect, % at 10 µM;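 active means inhibition above a set limit, placed 3 SD over the median of all compounds, cut at about 26% in these data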;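 further: 0% = nicotinamide-treated wells and 100% = cells grown without nicotinamide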
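Assay system: DeaD-strain S. cerevisiae. Medium: CSMM-D glucose medium, restrictive. Reagent: nicotinamide, 1.5 mM, co-present with compound. Compound: 10 µM single point, 0.25% DMSO. Schedule: culture preincubation 4 h, compound exposure 48 h, both 30 °C. Detection: absorbance at 615 nm.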
BB579 growth dn: reduces growth of yeast BB579 in restrictive medium | S. cerevisiae BB579 growth, OD615, 48 h | inhibition, % at 10 µM | 140,000 tested, 0.51% active | AID 804;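 active means inhibition above a set limit, 3 SD over the mean compound inhibition, cut at about 44% in these data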
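Test system: S. cerevisiae DeaD strain BB579 yeast; Medium: restrictive CSMM-D medium; Compound: one dose, 10 µM compound with 0.25% DMSO; Incubation: 4 h cell preincubation, 48 h compound exposure, 30 °C humidified; Signal: OD at 615 nm; Benchmarks: amphotericin B at 10 µg/mL as positive control.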
RAM 5-FOA: restores 5-FOA growth of efflux-deficient yeast | shares compounds with RAM inhibit | S. cerevisiae efflux-deficient reporter strain, 5-FOA growth OD615, 2 days | max inhibition, % | 1,200 tested, under 10 active | AID 1305; call rule not given here;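 further: plate controls were vehicle for no effect and reference inhibitor for full effect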
* marks the source's active call; other numbers are inactive results; / = not tested or not shown. A selection: hits, their analogues and other compounds. The true share with any hit is near 2.7%.

SMILES	Phagocytosis inh	RAM inhibit	Yeast life ext	BB579 growth dn	RAM 5-FOA
N#CC(C(=O)OC1CCCCC1)c1nc2ccccc2nc1N1CCOCC1 (configuration not stated)	-0.6	2.9	7.1	-26.7	/
O=C(C(Sc1ccccc1)c1ccccc1)N1CCN(c2ccccc2F)CC1 (configuration not stated)	-2.3	14.4*	-0.1	-62.1	1.2
CO/N=C/C(=N\Nc1ccc(OC)cc1)C(=O)c1ccc(OC)cc1	2.0	11.9*	-5.1	-37.8	2.2
N#Cc1nc(Cc2cccc3ccccc23)oc1NCc1ccc(F)cc1	-0.7	14.9*	-18.9	-23.3	3.5
O=C(Oc1c(CN2CCOCC2)cc(Cl)c2cccnc12)c1cccs1	/	-1.0	/	/	/
Nc1nc(-c2ccccc2)c(N=Nc2cccnc2)s1	/	13.4*	/	/	1.8
CCCOC(=O)c1ccc(Cl)c(NC(=O)c2cccnc2)c1	/	-0.8	/	/	/
CN(CCOc1ccccc1)S(=O)(=O)c1ccc2oc3ccccc3c2c1	-2.8	14.6*	3.4	-41.6	7.2
CCCCn1c(SCC(=O)Nc2ccccc2C(F)(F)F)nc2ccsc2c1=O	3.9	11.5*	-1.7	-10.7	3.3
C=CCOc1cccc(/C=C2\C(=O)N(Cc3ccc(C)cc3)C(C)=C2C(=O)OC)c1	-8.4	17.8*	7.1	-19.9	4.2
Cc1oc(-c2ccccc2Cl)nc1CN1CCCN(C(=O)c2ccco2)CC1	/	1.9	/	/	/
CN(c1ccc(C(=O)NCCSCc2c(F)cccc2Cl)cc1)S(C)(=O)=O	/	7.2	/	/	/
O=C(COc1ccccc1C(=O)O)Nc1ccc(SC(F)F)cc1	/	0.6	/	/	/
CN(C)c1ccc(NC(=O)CSc2nnc(-c3cccs3)n2Cc2ccco2)cc1	-0.3	1.8	-4.7	-17.2	/
Cc1ccc(SCC(=O)N2c3ccccc3Sc3ccccc32)cc1	/	13.9*	-17.5	-31.4	1.8
CCOC(=O)c1c(C)[nH]c(C)c1C(=O)COC(=O)/C=C/c1cccc(C(F)(F)F)c1	-7.2	22.7*	-1.1	-6.6	2.7
N#Cc1ccccc1Cn1c(=O)n(C2CCCC2)c(=O)c2ccccc21	-0.4	-0.1	0.2	-35.8	/
COc1ccc(-c2nc3ccccc3c(=O)n2CCOc2cc(C)ccc2C)cc1	1.7	14.0*	4.7	-54.0	4.9
CN(CC(=O)NCCc1ccc(F)cc1)Cc1cccc(Cl)c1	/	1.6	/	/	/
COc1ccc(S(=O)(=O)N2CCC(C(=O)N3CCCCC3)CC2)cc1Cl	-0.1	-0.9	-4.2	-48.5	/
CC(C)c1ccc(CNc2cc(N3CCCC3)ccc2[N+](=O)[O-])cc1	/	18.9*	-1.4	-29.7	4.7
CCOc1ncccc1C(=O)OCC(=O)N(CC)c1ccccc1	/	1.6	/	/	/
NC(=O)COC(=O)c1ccccc1Nc1ccc(SC(F)F)cc1	-4.6	-0.6	-3.7	9.4	/
COc1ccc([C@@H]2[C@@H](C(=O)C(C)(C)C)N3N=Cc4ccccc4[C@@H]3C23C(=O)OC(C)(C)OC3=O)cc1OC	-3.8	0.2	22.9	-2.9	/
Cc1ccc(C(=O)Nc2cc(Cl)ccc2N2CCCCC2)s1	-0.7	14.4*	-6.4	-11.7	2.0
SMILES	Phagocytosis inh	RAM inhibit	Yeast life ext	BB579 growth dn	RAM 5-FOA
O=C(COC(=O)c1ccncc1)Nc1ccccc1	/	1.6	/	/	/
Cc1ccc(-n2nnnc2SCC(=O)NC(C(=O)O)(c2ccccc2)c2ccccc2)cc1C	/	5.7	/	/	/
CCOC(=O)c1ccccc1NC(=O)c1cc(S(=O)(=O)N2CCOCC2)ccc1F	-3.7	1.2	-10.0	-11.0	/
C=C(C)CSc1[nH]c(=O)cc(C)c1C#N	/	0.9	/	/	/
CCOC(=O)c1sc(-c2ccc(OC)cc2)cc1NC(C)=O	5.2	18.4*	-4.4	-1.4	1.1
CCN(CC)S(=O)(=O)c1ccc(N2CCOCC2)c(NC(=O)CCC2CCCCC2)c1	2.9	14.5*	3.3	-29.7	2.2
Cc1cc(OC(=O)c2c(F)cc(F)cc2F)nc(C)n1	/	2.2	/	/	/
CC(CCc1ccco1)NC(=O)c1cccc2c1C(=O)N(C1CCCCC1)C2 (configuration not stated)	/	12.0*	/	/	0.8
CCCC(=O)Oc1c(S(=O)(=O)c2ccc(C)cc2)c(C)nn1C(C)(C)C	/	11.8*	/	/	2.0
Cc1ccc(CSCCNC(=O)c2ccc(N(C)S(=O)(=O)c3ccccc3)cc2)cc1	-0.7	17.8*	5.6	-56.9	3.6
COc1ccc(-c2nc3ccccc3c(=O)n2CCOc2ccccc2C)cc1	-5.1	21.0*	11.1	-55.5	7.1
CCOC(=O)C1=C(N)OC2=C(C(=O)CC(C)(C)C2)C1c1ccc(C)s1 (configuration not stated)	/	16.7*	/	/	2.2
O=C(COc1ccc(-c2ccccc2)cc1)N1CCN(S(=O)(=O)Cc2ccccc2)CC1	3.9	4.5	-5.5	-25.1	/
Cc1cc(C(=O)CCl)c(C)n1-c1c(C)n(C)n(-c2ccccc2)c1=O	/	2.1	/	/	/
O=C(CCCc1ccccc1)NCCCN1CCOCC1	-0.6	0.0	-7.8	-1.4	/
CCc1oc2ccccc2c1C(=O)c1cc(Br)c(O)c(Br)c1	/	15.6*	-0.7	82.0*	1.1
COc1ccc(-c2ccc(-c3noc(C(C)C)n3)c(OC)n2)cc1	-1.0	15.0*	-11.5	-67.7	3.5
COC(=O)CSc1nc(N2CCCCC2)c2c(c1C#N)CCCC2	-1.6	13.9*	-10.8	-23.7	1.4
O=C(COC(=O)c1ccccc1C(=O)c1ccccc1)Nc1ccc(SC(F)F)cc1	-6.9	13.2*	4.3	-25.6	3.2
COc1cc(-c2nnc(SCC(=O)c3ccc(C)cc3)o2)cc(OC)c1OC	-0.6	1.3	-6.8	-8.1	/
COc1ccc(/C=C/C(=O)NC2CCCCCCC2)cc1S(=O)(=O)N1CCOCC1	/	1.2	0.1	-12.1	/
Cc1c(NC(=S)NC(=O)Cc2ccccc2)cccc1C(=O)O	-2.0	22.1*	0.8	-21.6	1.5
O=C(O)/C=C/c1ccc(OCc2cccc(F)c2)cc1	/	3.8	/	/	/
CCOc1ccc(CNC(=O)CCc2cn(Cc3ccccc3)c3ccccc23)cc1	/	12.9*	2.7	-16.1	3.2
C(=N\N(c1ccccc1)c1ccccc1)/c1ccc2c(c1)OCO2	/	14.1*	-16.3	-40.9	7.0
SMILES	Phagocytosis inh	RAM inhibit	Yeast life ext	BB579 growth dn	RAM 5-FOA
COc1ccccc1C1(CCNS(=O)(=O)c2ccc(C)cc2)CCOC(C(C)C)C1 (configuration not stated)	-10.6	13.2*	2.5	-33.0	3.4
Cc1ccc(C(c2nnnn2C2CCCC2)N2CCc3ccccc32)cc1 (configuration not stated)	-8.1	12.3*	-6.9	-44.9	3.7
COc1ccc(/C=C/C(=O)c2ccc3c4c(cccc24)CC3)cc1OC	/	7.8	-4.0	-21.4	/
S=C(NCCc1ccccc1)NC1CC2CCC(C1)N2Cc1ccccc1 (configuration not stated)	/	0.6	/	/	/
Cc1nc(C)c(NC(=O)N2CCc3ccccc32)cc1NC(=O)N1CCc2ccccc21	-2.4	12.0*	-6.7	-43.4	3.1
CCOC(=O)/C(=N/Nc1ccccc1)c1csc(Nc2ccccc2)n1	-0.9	16.3*	-21.2	-34.2	3.9
O=C(CSCc1cccc(Cl)c1)Nc1ccccc1-c1ccccc1	-12.8	2.9	-2.0	-6.3	/
